Measurements collected from several papers.
Each line is one published result; the experiments were not run side by side.
Target: Tyrosine-protein kinase Fes/Fps (FES, Homo sapiens, UniProt P07332)

Cn1cc(-c2cc(F)cc(N3CCn4c(cc5c4CCCC5)C3=O)c2CO)cc(Nc2ccc(N3CCN(C4COC4)CC3)cn2)c1=O — inhibition (enzyme activity, inhibitor; 0.1 µM): 9%
c1ccc(C(NCCNC(c2ccccc2)c2ccccc2)c2ccccc2)cc1 — inhibition (enzyme activity, inhibitor; 10 µM): -2%
Cn1cncc1[C@@](O)(COc1ccc(C#N)cc1-c1ccc(OC(F)(F)F)cc1)c1ccc(C#N)cc1 — remaining binding (cell-free assay, competition with immobilised ligand; 1 µM): 100%
C#Cc1n[nH]c2c(-c3cn([C@@H](C)c4ccccc4)c(=O)[nH]c3=O)cc(F)cc12 — inhibition (enzyme activity, inhibitor; 0.1 µM): 7.4%
COc1ncccc1-c1cnn2ccc(N3CCN(C(=O)OC(C)C)CC3)nc12 — remaining binding (binding, competition with immobilised ligand; 1 µM): 100%
O=c1[nH]c2ccccc2n1C1CCN(Cc2ccc(-c3[nH]c4cc5ncnc5cc4nc3-c3ccccc3)cc2)CC1 — remaining signal (cell-free assay; 0.5 µM): 101%
Cn1cc(-c2cccc(N3CCc4c(sc5c4CC(C)(C)C5)C3=O)c2CO)cc(Nc2ccncn2)c1=O — inhibition (enzyme activity, inhibitor; 1 µM): 4%
CC(C)(C)c1cc(C=C(C#N)C#N)cc(Br)c1O — remaining activity (enzyme activity, inhibitor; 0.5 µM): 105%
C#Cc1n[nH]c2c(-c3cn(C(C)c4ccccn4)c(=O)[nH]c3=O)cc(F)cc12 (stereo not drawn) — inhibition (enzyme activity, inhibitor; 1 µM): 5.3%
Nc1ncc(-c2nc(N3CCOCC3)nc(N3CCOCC3)n2)c(C(F)F)n1 — remaining binding (binding, competition with immobilised ligand; 10 µM): 91%
Cc1nn(C)cc1-c1nc2c(N3CCN(Cc4ccc(Cl)cc4)CC3)c(Cl)cnc2[nH]1 — remaining binding (binding, competition with immobilised ligand; 1 µM): 100%
C[C@H](C(=O)N[C@H]1COc2ccccc2[C@@H]1S(C)(=O)=O)c1ccc(F)cc1 — inhibition (enzyme activity, inhibitor; 10 µM): -14%
